Measurements: ChEMBL document CHEMBL1139832, “Selective angiotensin II AT(2) receptor agonists devoid of the imidazole ring system” (Bioorg Med Chem, 2007)
The source made the active and inactive calls. No cut-off for these calls is given here.

Experiments:
[1] = biological target: T1, Type-1 angiotensin II receptor A (Rattus norvegicus, UniProt P25095); test: Displacement of [125I]Ang 2 from AT1 receptor in rat liver membranes; format: cell membranes, Membrane
T1 sequence (P25095 whole entry): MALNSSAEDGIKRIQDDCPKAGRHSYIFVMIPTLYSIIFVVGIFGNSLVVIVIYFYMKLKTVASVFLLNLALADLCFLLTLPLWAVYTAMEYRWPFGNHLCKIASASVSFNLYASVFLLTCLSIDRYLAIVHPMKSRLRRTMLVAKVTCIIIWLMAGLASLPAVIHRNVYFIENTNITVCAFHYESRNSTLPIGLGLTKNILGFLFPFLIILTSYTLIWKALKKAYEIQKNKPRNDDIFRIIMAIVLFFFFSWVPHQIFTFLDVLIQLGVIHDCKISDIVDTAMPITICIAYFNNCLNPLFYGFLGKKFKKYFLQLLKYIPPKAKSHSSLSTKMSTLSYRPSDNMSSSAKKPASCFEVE
Procedure, shortened: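 Rat liver membranes (5 mg original tissue) incubated with [125I]Ang II (0.03 nM) and varying test compound in 50 mM Tris–HCl pH 7.4, 100 mM NaCl, 10 mM MgCl2, 1 mM EDTA, 0.025% bacitracin, 0.2% BSA; 25 °C for 2 h. Filtered onto polyethylamine-soaked GF/B filters, gamma counting. Nonspecific binding with 1 µM Ang II; triplicate.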

[2] = Displacement of [125I]Ang 2 from AT2 receptor in pig uterus membranes; format: cell membranes, Sus scrofa, Membrane
Procedure, shortened: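 Porcine uterine myometrial membranes (10 mg original tissue), with 1 µM losartan to block AT1, incubated with [125I]Ang II (0.03 nM) and varying test compound in Tris–HCl pH 7.4 buffer with NaCl, MgCl2, EDTA, bacitracin and BSA; 25 °C, 1.5 h. Filtered, gamma counted. Nonspecific binding with 1 µM Ang II. Ki via Cheng–Prusoff (Kd 0.73 nM), one-site fit; triplicate.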

NG108-15 [3] = test: Induction of neurite outgrowth in NG108-15 cells at 1 nM after 3 days; format: functional, cell-based
Procedure, shortened: (§1)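 NG108-15 neuroblastoma×glioma cells (AT2 only; DMEM, 10% FBS, HAT) plated at 3.6·10⁴ cells/35 mm dish, then treated daily for 3 days, alone or with PD 123,319 added 30 min beforehand. Examined by phase-contrast microscopy.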

NG108-15 [4] = test: Induction of neurite outgrowth in NG108-15 cells at 0.1 uM after 3 days; format: functional, cell-based; procedure, shortened: as §1

| SMILES | Ki [1] | Ki [2] | Activity (NG108-15 [3]) | Activity (NG108-15 [4]) |
| --- | --- | --- | --- | --- |
| CCCCOC(=O)NS(=O)(=O)c1sc(CC(C)C)cc1-c1ccc(CN(C)C=O)cc1 | > 10000 nM | 3.1 nM | – | – |
| CCCCOC(=O)NS(=O)(=O)c1sc(CC(C)C)cc1-c1ccc(CN(C)C(C)=O)o1 | > 10000 nM | 9.1 nM | Active | – |
| CCCCOC(=O)NS(=O)(=O)c1sc(CC(C)C)cc1-c1ccc(CN(C)CC#N)cc1 | > 10000 nM | > 10000 nM | – | – |
| CCCCOC(=O)NS(=O)(=O)c1sc(CC(C)C)cc1-c1ccc(CN(Cc2ccccc2)C(C)=O)cc1 | > 10000 nM | 200 nM | – | – |
| CCCCCCNC(=O)Cc1ccc(-c2cc(CC(C)C)sc2S(=O)(=O)NC(=O)OCCCC)cc1 | > 10000 nM | 158 nM | – | – |
| CCCCOC(=O)NS(=O)(=O)c1sc(CC(C)C)cc1-c1ccc(CC(=O)N(Cc2ccccc2)Cc2ccccc2)cc1 | > 10000 nM | 185 nM | – | – |
| CCCCOC(=O)NS(=O)(=O)c1sc(CC(C)C)cc1-c1ccc(CN(C)C(C)=O)cc1 | > 10000 nM | 8.8 nM | Active | – |
| CCCCOC(=O)NS(=O)(=O)c1sc(CC(C)C)cc1-c1ccc(CN(C)C)cc1 | > 10000 nM | > 10000 nM | – | – |
| CCCCOC(=O)NS(=O)(=O)c1sc(CC(C)C)cc1-c1ccc(CC(=O)N(C)C)cc1 | > 10000 nM | 7 nM | – | Active |
| CCCCOC(=O)NS(=O)(=O)c1sc(CC(C)C)cc1-c1ccc(CC(=O)Nc2ccc(C)cc2)cc1 | > 10000 nM | 58 nM | – | – |
| CCCCOC(=O)NS(=O)(=O)c1sc(CC(C)C)cc1-c1ccc(CN(CC)C(C)=O)cc1 | > 10000 nM | 126 nM | – | – |
| CCCCOC(=O)NS(=O)(=O)c1sc(CC(C)C)cc1-c1ccc(CC(=O)N(c2ccccc2)c2ccccc2)cc1 | > 10000 nM | 219 nM | – | – |
| CCCCOC(=O)NS(=O)(=O)c1sc(CC(C)C)cc1-c1ccc(CN(C(=O)c2ccccc2)c2ccc(C)cc2)cc1 | > 10000 nM | 46 nM | – | – |
| CCCCOC(=O)NS(=O)(=O)c1sc(CC(C)C)cc1-c1ccc(CNC(C)=O)cc1 | > 10000 nM | 5.8 nM | – | – |
| CCCCOC(=O)NS(=O)(=O)c1sc(CC(C)C)cc1-c1ccc(CN(C)S(C)(=O)=O)cc1 | > 10000 nM | 32 nM | – | – |
| CCCCOC(=O)NS(=O)(=O)c1sc(CC(C)C)cc1-c1ccc(CN(C)C(C)=O)cn1 | > 10000 nM | > 10000 nM | – | – |

| SMILES | Ki [1] | Ki [2] | Activity (NG108-15 [3]) | Activity (NG108-15 [4]) |
| --- | --- | --- | --- | --- |
| CCCCOC(=O)NS(=O)(=O)c1sc(CC(C)C)cc1-c1csc(CN(C)C(C)=O)c1 | > 10000 nM | > 10000 nM | – | – |
| CCCCOC(=O)NS(=O)(=O)c1sc(CC(C)C)cc1-c1ccc(CC(N)=O)cc1 | > 10000 nM | 51 nM | – | – |
| CCCCOC(=O)NS(=O)(=O)c1sc(CC(C)C)cc1-c1ccc(CC(=O)N(CC)Cc2ccccc2)cc1 | > 10000 nM | 322 nM | – | – |
| CCCCOC(=O)NS(=O)(=O)c1sc(CC(C)C)cc1-c1ccc(CN(C)OC)cc1 | > 10000 nM | 2.8 nM | Active | – |
| CCCCOC(=O)NS(=O)(=O)c1sc(CC(C)C)cc1-c1ccc(CN(Cc2ccccc2)C(=O)CCCC)cc1 | > 10000 nM | 84 nM | – | – |
| CCCCOC(=O)NS(=O)(=O)c1sc(CC(C)C)cc1-c1ccc(CN(C)C(=O)CCCC)cc1 | > 10000 nM | 12 nM | – | – |
| CCCCOC(=O)NS(=O)(=O)c1sc(CC(C)C)cc1-c1ccc(CC(=O)NCc2ccccc2)cc1 | > 10000 nM | 221 nM | – | – |
| CCCCOC(=O)NS(=O)(=O)c1sc(CC(C)C)cc1-c1ccc(CN(Cc2cccnc2)C(=O)c2ccccc2)cc1 | > 10000 nM | 404 nM | – | – |
| CCCCOC(=O)NS(=O)(=O)c1sc(CC(C)C)cc1-c1ccc(CC(=O)NC)cc1 | > 10000 nM | 80 nM | – | – |
| CCCCOC(=O)NS(=O)(=O)c1sc(CC(C)C)cc1-c1ccc(CN(C)C(=O)OCC)cc1 | > 10000 nM | 9.7 nM | – | – |
| CCCCOC(=O)NS(=O)(=O)c1sc(CC(C)C)cc1-c1ccc(CN(CC)C(=O)c2cccs2)cc1 | > 10000 nM | 138 nM | – | – |
| CCCCOC(=O)NS(=O)(=O)c1sc(CC(C)C)cc1-c1ccc(CN(Cc2cccnc2)C(C)=O)cc1 | > 10000 nM | 59 nM | – | – |
| CCCCOC(=O)NS(=O)(=O)c1sc(CC(C)C)cc1-c1ccc(CC(=O)N(C)CCCC)cc1 | > 10000 nM | 367 nM | – | – |
| CCCCOC(=O)NS(=O)(=O)c1sc(CC(C)C)cc1-c1ccc(CN(C(C)=O)c2ccc(C)cc2)cc1 | > 10000 nM | 60 nM | – | – |
| CCCCOC(=O)NS(=O)(=O)c1sc(CC(C)C)cc1-c1ccc(CC(=O)N2CCOCC2)cc1 | > 10000 nM | 124 nM | – | – |
| CCCCOC(=O)NS(=O)(=O)c1sc(CC(C)C)cc1-c1ccc(CC(=O)N2CCSC2)cc1 | > 10000 nM | 133 nM | – | – |
